# Results from ChEMBL document CHEMBL3525963, “Tissue distribution and elimination of [14C]apixaban in rats” (Drug Metab Dispos, 2011).
# Tests used:
# Set-up in all cases: dose 5 mg/kg, dosed compound name [14C]-apixaban, route oral
# Settings in all cases: in vivo
# Muscle tissue = experiment: Biodistribution in female Sprague-Dawley rat muscle at 5 mg/kg, po administered as single dose measured after 24 hrs; format: ADME, organism-based
# Method in brief: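 Quantitative whole-body autoradiography was run after a single 5 mg/kg (100 μCi/kg) oral gavage to fasted female or pregnant SD rats, one rat per time point. Carcasses were frozen in hexane/dry ice, and 40 µm sagittal sections were dried at −20°C for at least 48 h. Sections were exposed to a phosphor plate alongside [14C]glucose standards (0.001–6.5 µCi/g). Results are µg eq/g, with LLOQ 0.037 µg eq/g.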
# Adrenal gland [1] = experiment: Biodistribution in male Sprague-Dawley rat adrenal gland at 5 mg/kg, po administered as single dose measured after 8 hrs; format: ADME, organism-based
# Method in brief: (§1)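 [¹⁴C]Apixaban given by oral gavage at 5 mg/kg (100 μCi/kg) in 0.5% Tween 80 in Labrafil (1.0 mg/mL dosing solution) to rats fasted overnight through 4 h post-dose. One rat per time point; carcass frozen in hexane/dry ice. Quantitative whole-body autoradiography used 40 µm sagittal sections and a phosphor imaging plate calibrated with [¹⁴C]glucose standards (0.001–6.5 μCi/g). Read-out in µg eq apixaban/g; LLOQ 0.037 μg eq/g.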
# Pancreas [2] = experiment: Biodistribution in pregnant Sprague-Dawley rat pancreas at 5 mg/kg, po administered as single dose measured after 24 hrs; format: ADME, organism-based
# Method in brief: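 Pregnant SD rats (270-319 g) were fasted overnight and given one oral gavage of 5 mg/kg (100 μCi/kg) in 0.5% Tween 80 in Labrafil. One rat was euthanized per time point (0.5, 1, 4, 8, 24, 48 h) and the carcass frozen. 40 µm sagittal sections were phosphor-imaged against [14C]glucose standards and results reported as µg eq/g; LLOQ 0.037 µg eq/g.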
# [3] = Drug level in lactating Sprague-Dawley rat milk at 5 mg/kg, po administered as single dose after 0 to 24 hrs; format: ADME, organism-based
# Blood = experiment: Biodistribution in female Sprague-Dawley rat blood at 5 mg/kg, po administered as single dose measured after 0.5 hrs; format: ADME, organism-based; method in brief: as §1
# Liver [4] = experiment: Biodistribution in male Sprague-Dawley rat liver at 5 mg/kg, po administered as single dose measured after 72 hrs; format: ADME, organism-based
# Method in brief: (§2)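 Fasted male SD rats (225-252 g) each received one oral gavage dose of [14C]apixaban, 5 mg/kg (100 μCi/kg), in 0.5% Tween 80/Labrafil vehicle. One rat was killed per time point, from 0.5 to 168 h. Frozen carcasses were cut into 40 µm sagittal whole-body sections and read by QWBA phosphor imaging against [14C]glucose calibrants. Results are in µg apixaban eq/g; BLQ <0.037 µg eq/g.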
# Brain [5] = experiment: Biodistribution in pregnant Sprague-Dawley rat brain at 5 mg/kg, po administered as single dose measured after 24 hrs; format: ADME, organism-based
# Method in brief: (§3)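 Fasted pregnant SD rats (n=6, 270-319 g) each received one oral gavage dose of [14C]apixaban, 5 mg/kg (100 μCi/kg), in 0.5% Tween 80/Labrafil. One rat was killed at each of 0.5, 1, 4, 8, 24 and 48 h. Carcasses were frozen in hexane/dry ice, cut into 40 µm sagittal sections, exposed to phosphor plates and quantified against [14C]glucose standards as µg eq/g. LLOQ was 0.037 µg eq/g.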
# Adrenal gland [6] = experiment: Biodistribution in pregnant Sprague-Dawley rat adrenal gland at 5 mg/kg, po administered as single dose measured after 48 hrs; format: ADME, organism-based; method in brief: as §3
# Brain [7] = experiment: Biodistribution in female Sprague-Dawley rat brain at 5 mg/kg, po administered as single dose measured after 0.5 hrs; format: ADME, organism-based
# Method in brief: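 [14C]Apixaban (1.0 mg/mL, 20 μCi/mL in 0.5% Tween 80 in Labrafil) given as a single oral gavage of 5 mg/kg (100 μCi/kg) to fasted female SD rats, one rat per time point. Carcasses were frozen in hexane/dry ice and cut into 40 µm sagittal sections for QWBA against [14C]glucose standards. Brain radioactivity is reported as µg eq/g, with LLOQ 0.037 µg eq/g.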
# Pancreas [8] = experiment: Biodistribution in female Sprague-Dawley rat pancreas at 5 mg/kg, po administered as single dose measured after 4 hrs; format: ADME, organism-based; method in brief: as §1
# Adrenal gland [9] = experiment: Biodistribution in female Sprague-Dawley rat adrenal gland at 5 mg/kg, po administered as single dose measured after 1 hr; format: ADME, organism-based; method in brief: as §1
# Rattus norvegicus [10] = experiment: Biodistribution in female Sprague-Dawley rat salivary gland at 5 mg/kg, po administered as single dose measured after 4 hrs; format: ADME, organism-based
# Method in brief: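 [14C]apixaban (20 μCi/mL in dosing solution) in 0.5% Tween 80 in Labrafil given by oral gavage to fasted female rats, 206-213 g, at 100 μCi/kg. One rat per time point was euthanized and snap-frozen. Sagittal 40 µm whole-body sections were read by QWBA phosphor imaging against [14C]glucose standards. Results are in µg eq apixaban/g, with LLOQ 0.037 μg eq/g.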
# Rattus norvegicus [11] = experiment: Biodistribution in male Sprague-Dawley rat brown fat at 5 mg/kg, po administered as single dose measured after 1 hr; format: ADME, organism-based, Brown adipose tissue
# Method in brief: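 Fasted male rats, 225-252 g, received [14C]apixaban by single oral gavage at 100 μCi/kg in 0.5% Tween 80/Labrafil. One rat was killed per time point and the carcass frozen. Tissue radioactivity was quantified by QWBA (40 µm sagittal sections, phosphor plate, [14C]glucose calibration) as µg eq apixaban/g, with LLOQ 0.037 μg eq/g.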
# Liver [12] = experiment: Biodistribution in pregnant Sprague-Dawley rat liver at 5 mg/kg, po administered as single dose measured after 4 hrs; format: ADME, organism-based; method in brief: as §3
# Thymus = experiment: Biodistribution in female Sprague-Dawley rat thymus at 5 mg/kg, po administered as single dose measured after 0.5 hrs; format: ADME, organism-based; method in brief: as §1
# Brain [13] = experiment: Biodistribution in male Sprague-Dawley rat brain at 5 mg/kg, po administered as single dose measured after 72 hrs; format: ADME, organism-based
# Spleen = experiment: Biodistribution in female Sprague-Dawley rat spleen at 5 mg/kg, po administered as single dose measured after 4 hrs; format: ADME, organism-based; method in brief: as §1
# Rattus norvegicus [14] = experiment: Biodistribution in pregnant Sprague-Dawley rat kidney cortex at 5 mg/kg, po administered as single dose measured after 4 hrs; format: ADME, organism-based
# Harderian gland = experiment: Biodistribution in female Sprague-Dawley rat harderian gland at 5 mg/kg, po administered as single dose measured after 4 hrs; format: ADME, organism-based; method in brief: as §1
# Brain [15] = experiment: Biodistribution in male Sprague-Dawley rat brain at 5 mg/kg, po administered as single dose measured after 0.5 hrs; format: ADME, organism-based
# Method in brief: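 Fasted male SD rats were dosed orally by gavage with a single 5 mg/kg (100 μCi/kg) dose of [14C]apixaban, formulated at 1.0 mg/mL and 20 μCi/mL in 0.5% Tween 80/Labrafil. One rat was euthanized per time point and the carcass frozen and sectioned at 40 µm. Brain was quantified by QWBA against [14C]glucose calibration standards, as µg eq/g (LLOQ 0.037 µg eq/g).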
# Rattus norvegicus [16] = experiment: Biodistribution in pregnant Sprague-Dawley rat brown fat at 5 mg/kg, po administered as single dose measured after 0.5 hrs; format: ADME, organism-based, Brown adipose tissue
# Rattus norvegicus [17] = experiment: Biodistribution in male Sprague-Dawley rat bone marrow at 5 mg/kg, po administered as single dose measured after 72 hrs; format: ADME, organism-based; method in brief: as §2
smiles,measurement,setting,value
COc1ccc(-n2nc(C(N)=O)c3c2C(=O)N(c2ccc(N4CCCC[14C]4=O)cc2)CC3)cc1,Radiolabel recovery,Muscle tissue,Not detected assumed BLQ
same,Radiolabel recovery,Adrenal gland [1],0.17 ugequiv/g
same,Radiolabel recovery,Pancreas [2],Not detected assumed BLQ
same,Radiolabel recovery,[3],4.6 µg/mL
same,Radiolabel recovery,Blood,0.4 ugequiv/g
same,Radiolabel recovery,Liver [4],Not detected assumed BLQ
same,Radiolabel recovery,Brain [5],Not detected assumed BLQ
same,Radiolabel recovery,Adrenal gland [6],Not sampled as not visualised in autoradiograph
same,Radiolabel recovery,Brain [7],< 0.037 ugequiv/g
same,Radiolabel recovery,Pancreas [8],0.55 ugequiv/g
same,Radiolabel recovery,Adrenal gland [9],1.1 ugequiv/g
same,Radiolabel recovery,Rattus norvegicus [10],0.44 ugequiv/g
same,Radiolabel recovery,Rattus norvegicus [11],0.94 ugequiv/g
same,Radiolabel recovery,Liver [12],6.13 ugequiv/g
same,Radiolabel recovery,Thymus,0.2 ugequiv/g
same,Radiolabel recovery,Brain [13],< 0.037 ugequiv/g
same,Radiolabel recovery,Spleen,0.45 ugequiv/g
same,Radiolabel recovery,Rattus norvegicus [14],1.93 ugequiv/g
same,Radiolabel recovery,Harderian gland,1.12 ugequiv/g
same,Radiolabel recovery,Brain [15],0.05 ugequiv/g
same,Radiolabel recovery,Rattus norvegicus [16],1.08 ugequiv/g
same,Radiolabel recovery,Rattus norvegicus [17],Not sampled as not visualised in autoradiograph
